Assay results collected from several papers.
Protocols differ between the studies behind these lines.

| Compound | test | test system | setting | endpoint | result |
| --- | --- | --- | --- | --- | --- |
| Cc1c(C(=O)NN2CCCC(O)C2)nc(-c2ccc(Cl)cc2Cl)n1-c1ccc(OS(=O)(=O)CCC(F)(F)F)cc1 (stereo not shown) | shake flask | aqueous buffer | pH 7.4 | logD | 3.8 |
| CS(=O)(=O)CCC#N | – | human, plasma | oral, 1000 mg, single dose, fasted | CL/F | 0.233 mL/min/kg |
| CCOC(=O)C1=C(C)N/C(=C/c2ccn(-c3ccc(C(F)(F)F)cc3)c2)C1=O | HPLC | – | pH 7.4 | chromatographic logD | 3.4 |
| C[C@@H](C(=O)NC1Cc2ccccc2C1)c1ccccc1 | metabolic stability | rat, liver microsomes | 1 µM | microsomal CLint | > 200 µL/min/mg |
| Fc1ccc(Nc2c(-c3cc(Cl)ccn3)nc3ccccn23)cc1 | metabolic stability | rat, hepatocytes | – | hepatocyte CLint | > 300 µL/min/10⁶ cells |
| CCNCCCNC/C=C\CNCCCNCC | – | human, plasma | intravenous, 200 mg, patients, infusion | clearance | 3140 mL/min |
| Cc1ccc(C(=O)N(CCCN)[C@@H](c2oc3cc(Cl)ccc3c(=O)c2Cc2ccccc2)C(C)C)cc1 | – | human, plasma | intravenous, 8 mg/m², single dose, patients, infusion | clearance | 23.1 mL/min |
| O=C1C2N=CN3C(NCc4c(F)ccc5c4CCO5)=NC=C(c4cnc(C(F)(F)F)cc4CN1CC(F)F)C23 (stereo not shown) | metabolic stability | rat, liver microsomes | 100 µM, 30 min | scaled CLint | 20 mL/min/kg |
| CC1=C(C(=O)OCc2ccccc2)C(=O)/C(=C\c2cc(C)n(-c3ccccc3C(F)(F)F)c2C)N1 | HPLC | – | pH 7.4 | chromatographic logD | 4 |
| CN(C)C(=O)c1ccc(-c2c(-c3ccccn3)nc3n2CCC3)cc1 | metabolic stability | rat, hepatocytes | – | hepatocyte CLint | < 1 µL/min/10⁶ cells |
| c1cnc2ccc(Nc3nc(NC4CC4)c4nc[nH]c4n3)cc2c1 | – | human, plasma | oral, 800 mg/m², patients | CL/F | 76.6 L/h |
| CC(C)(C)[Si](C)(C)OCCCN(c1ccc(F)cc1)c1c(-c2ccccn2)nc2ccccn12 | metabolic stability | rat, hepatocytes | – | hepatocyte CLint | 42 µL/min/10⁶ cells |
| COc1cc(C(=O)NC2CCN(C)CC2)c(F)cc1Nc1ncc(C(F)(F)F)c(Oc2cccc3c2C(=O)N(C)C3)n1 | – | human, plasma | oral, 10 mg, multiple doses, once daily, patients | CL/F | 20.8 L/h |
| CC(C)CCN(c1ccc(F)cc1)c1c(-c2ccccn2)nc2ccccn12 | metabolic stability | rat, hepatocytes | – | hepatocyte CLint | > 300 µL/min/10⁶ cells |
| OC[C@H]1O[C@@H](c2ccc(Cl)c(Cc3ccc(O[C@H]4CCOC4)cc3)c2)[C@H](O)[C@@H](O)[C@@H]1O | – | human, plasma | oral, multiple doses, steady state | CL/F | 8.99 L/h |
| COc1ccc2nc(-c3cc(N(C)C)ccn3)c(N(C)c3ccc(F)cc3)n2c1 | metabolic stability | rat, hepatocytes | – | hepatocyte CLint | > 300 µL/min/10⁶ cells |
| OC[C@H]1O[C@@H](c2ccc(Cl)c(Cc3ccc(O[C@H]4CCOC4)cc3)c2)[C@H](O)[C@@H](O)[C@@H]1O | – | human, urine | oral, 2.5 mg, single dose | renal clearance | 29.1 mL/min |
| Oc1ccc(-c2nc(N3CCC(c4ccccn4)C3)c3ccccc3n2)cc1 (stereo not shown) | metabolic stability | human, liver microsomes | – | microsomal CLint | 99 µL/min/mg |
| Fc1ccc(Nc2c(-c3ccccn3)nc3ccccn23)nc1 | metabolic stability | rat, hepatocytes | – | hepatocyte CLint | 18 µL/min/10⁶ cells |
